Results reported in ChEMBL document CHEMBL1268833, “Molecular docking and structure-activity relationship studies on benzothiazole based non-peptidic BACE-1 inhibitors” (Bioorg Med Chem Lett, 2010).

Assays:
Beta-secretase 1 [1] = molecular target: T1, Beta-secretase 1 (Homo sapiens, UniProt P56817); test: Inhibition of human BACE1 by FRET assay
Summary of the method: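 IC50 values were measured against BACE-1 with a FRET assay kit following an earlier-described protocol; values are means of duplicate measurements.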

Beta-secretase 1 [2] = molecular target: T1, Beta-secretase 1; test: Inhibition of human BACE1 at 50 uM by FRET assay
Summary of the method: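 FRET assay kit for BACE-1 activity, run per a previously described protocol; each compound was tested at 50 µM as the initial screening concentration; percent inhibition is given as the mean of duplicate measurements.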

T1 sequence (P56817 whole entry): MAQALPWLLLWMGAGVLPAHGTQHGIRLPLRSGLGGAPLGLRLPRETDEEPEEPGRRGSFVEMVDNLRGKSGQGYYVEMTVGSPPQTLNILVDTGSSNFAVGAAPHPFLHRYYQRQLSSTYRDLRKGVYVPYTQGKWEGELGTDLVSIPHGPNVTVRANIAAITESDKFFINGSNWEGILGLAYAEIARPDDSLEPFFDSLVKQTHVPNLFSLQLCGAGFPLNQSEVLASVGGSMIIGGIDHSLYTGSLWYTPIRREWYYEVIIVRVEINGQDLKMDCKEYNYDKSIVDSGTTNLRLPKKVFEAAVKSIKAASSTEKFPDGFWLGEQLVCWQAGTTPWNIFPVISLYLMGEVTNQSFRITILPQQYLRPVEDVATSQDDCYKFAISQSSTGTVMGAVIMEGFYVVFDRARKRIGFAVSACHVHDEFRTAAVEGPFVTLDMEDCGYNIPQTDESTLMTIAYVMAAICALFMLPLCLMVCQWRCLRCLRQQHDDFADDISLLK

SMILES | IC50 (Beta-secretase 1 [1]) [µM] | inhibition (Beta-secretase 1 [2]) [%]
O=C(CSc1nc2ccc(Nc3nc(N4CCCC4)nc(N4CCCC4)n3)cc2s1)NCc1ccccc1 | 1.7 | 83
O=C(CSc1nc2ccc(Nc3nc(N4CCOCC4)nc(N4CCOCC4)n3)cc2s1)Nc1ccccc1Cl | 50 | 50
Cc1ccccc1NC(=O)CSc1nc2ccc(Nc3nc(N4CCOCC4)nc(N4CCOCC4)n3)cc2s1 | – | 0.5
O=C(CSc1nc2ccc(Nc3nc(N4CCCC4)nc(N4CCCC4)n3)cc2s1)NCCOc1ccccc1 | 3 | 88
CCOc1ccc(NC(=O)CSc2nc3ccc(Nc4nc(N5CCOCC5)nc(N5CCOCC5)n4)cc3s2)cc1 | > 50 | 100
O=C(CSc1nc2ccc(Nc3nc(N4CCCCC4)nc(N4CCCCC4)n3)cc2s1)Nc1ccccc1 | > 50 | 58
Cc1cccc(NC(=O)CSc2nc3ccc(Nc4nc(N5CCCC5)nc(N5CCCC5)n4)cc3s2)c1C | 2.83 | 100
O=C(CSc1nc2ccc(Nc3nc(N4CCCC4)nc(N4CCCC4)n3)cc2s1)c1ccccc1 | 20 | 93
O=C(CSc1nc2ccc(Nc3nc(N4CCOCC4)nc(N4CCOCC4)n3)cc2s1)N1CCOCC1 | – | 16
Cc1ccc(CNC(=O)CSc2nc3ccc(Nc4nc(N5CCOCC5)nc(N5CCOCC5)n4)cc3s2)cc1 | – | 0
O=C(CSc1nc2ccc(Nc3nc(N4CCOCC4)nc(N4CCOCC4)n3)cc2s1)Nc1cccc(C(F)(F)F)c1 | – | 0
O=C(CSc1nc2ccc(Nc3nc(N4CCCC4)nc(N4CCCC4)n3)cc2s1)Nc1ccccc1 | 0.12 | 100
O=C(CSc1nc2ccc(Nc3nc(N4CCOCC4)nc(N4CCOCC4)n3)cc2s1)NCCOc1ccccc1 | – | 0
O=C(CSc1nc2ccc(Nc3nc(N4CCCC4)nc(N4CCCC4)n3)cc2s1)NCc1ccco1 | 0.69 | 87
O=C(CSc1nc2ccc(Nc3nc(N4CCOCC4)nc(N4CCOCC4)n3)cc2s1)NCc1ccccc1 | 50 | 50
COc1ccc(OC)c(NC(=O)CSc2nc3ccc(Nc4nc(N5CCCCC5)nc(N5CCCCC5)n4)cc3s2)c1 | 18 | 73
O=C(CSc1nc2ccc(Nc3nc(N4CCOCC4)nc(N4CCOCC4)n3)cc2s1)N1c2ccccc2CCc2ccccc21 | 14.7 | 100
Cc1cc(C)c(NC(=O)CSc2nc3ccc(Nc4nc(N5CCOCC5)nc(N5CCOCC5)n4)cc3s2)c(C)c1 | > 50 | 82
CCOC(=O)CSc1nc2ccc(Nc3nc(N4CCCC4)nc(N4CCCC4)n3)cc2s1 | 1.77 | 100
CCOC(=O)CSc1nc2ccc(Nc3nc(N4CCOCC4)nc(N4CCOCC4)n3)cc2s1 | – | 42
O=C(CSc1nc2ccc(Nc3nc(N4CCCCC4)nc(N4CCCCC4)n3)cc2s1)c1ccc(F)cc1 | 20 | 80
CCOc1ccc(NC(=O)CSc2nc3ccc(Nc4nc(N5CCCCC5)nc(N5CCCCC5)n4)cc3s2)cc1 | 17.2 | 77
